Source: ChEMBL document CHEMBL5357066, “Development of Novel Membrane Disrupting Lipoguanidine Compounds Sensitizing Gram-Negative Bacteria to Antibiotics” (ACS Med Chem Lett, 2024)
In brackets after ≈: the same amount, converted by molar mass.

tested on: Klebsiella pneumoniae; experiment: Synergistic antibacterial activity against Klebsiella pneumoniae M6 assessed as bacterial growth inhibition incubated for overnight in presence of PBMN by microbroth dilution method relative to control; format: functional
In short: (§1)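 Adapted broth microdilution in TSB. The test compound was in a 2-fold dilution series, with PMBN added at a fixed 30 µg/mL. Bacteria at OD 0.02 were added, and plates were incubated overnight at 37 °C. Growth/no growth was read as for the MIC (<0.1 OD600).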

Row | Structure (SMILES) | inhibition (INH)
1 | CCCCCCCCCCCCCCCCCCNC(=N)NCCCCN | <20%

tested on: Klebsiella pneumoniae; experiment: Synergistic antibacterial activity against […] Klebsiella pneumoniae M6 assessed as rifampicin MIC at <=0.25 times MIC incubated for overnight by microbroth dilution checkerboard assay; format: functional
In short: (§2)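 Checkerboard run under the MIC conditions (TSB, overnight, 37 °C). Antibiotic and lipoguanidine 2-fold series were combined on one plate before bacteria were added. Growth/no-growth was scored as for the MIC (<0.1 OD600). Single-agent MICs were measured on the same plates. Three independent repeats were done.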

Row | Structure (SMILES) | MIC
2 | CCCCCCCCCCCCCCCCCCNC(=N)NCCCCN | 16 µg/mL

tested on: Acinetobacter baumannii; experiment: Synergistic antibacterial activity against Acinetobacter baumannii ATCC 17978 assessed as bacterial growth inhibition incubated for overnight in presence of PBMN by microbroth dilution method relative to control; format: functional; in short: as §1

Row | Structure (SMILES) | inhibition (INH)
3 | CCCCCCCCCCCCCCCCCCNC(=N)NCCCCN | <20%

tested on: Escherichia coli; experiment: Synergistic antibacterial activity against Escherichia coli NCTC 12923 assessed as fold change in rifampicin MIC at <=0.25 times MIC incubated for overnight by microbroth dilution checkerboard assay relative to rifampicin alone; format: functional
In short: (§3)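 Checkerboard microdilution under MIC conditions (TSB, overnight, 37 °C). Two-fold series of each agent were combined on one plate before bacteria were added, and single-agent MICs were measured on the same plate. FIC = sum of combination MIC/alone MIC for each agent, taken from the most synergistic well. Three independent repeats, mean ± SD. ≤0.5 was taken as strong synergy and 0.5–<1 as weak.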

Row | Structure (SMILES) | fold change (FC)
4 | CCCCCCCCCCCCCCCCCCNC(=N)NCCCCN | 0

tested on: Escherichia coli; experiment: Synergistic antibacterial activity against Escherichia coli NCTC 12923 assessed as bacterial growth inhibition incubated for overnight in presence of PBMN by microbroth dilution method relative to control; format: functional; in short: as §1

Row | Structure (SMILES) | inhibition (INH)
5 | CCCCCCCCCCCCCCCCCCNC(=N)NCCCCN | <20%

tested on: Klebsiella pneumoniae; experiment: Synergistic antibacterial activity against Klebsiella pneumoniae NCTC 13368 assessed as rifampicin MIC at <=0.25 times MIC incubated for overnight by microbroth dilution checkerboard assay; format: functional; in short: as §3

Row | Structure (SMILES) | MIC
6 | CCCCCCCCCCCCCCCCCCNC(=N)NCCCCN | 16 µg/mL

tested on: Pseudomonas aeruginosa; experiment: Synergistic antibacterial activity against Pseudomonas aeruginosa PAO1 assessed as fold change in rifampicin MIC at <=0.25 times MIC incubated for overnight by microbroth dilution checkerboard assay relative to rifampicin alone; format: functional
In short: (§4)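 Checkerboard microdilution in Tryptic Soy Broth, run like the MIC assay. Overnight TSB cultures were back-diluted to OD 0.01 and added 1:1 to the combined two-fold series of both agents, then incubated overnight at 37 °C. Growth/no-growth was called at <0.1 OD600. MICs alone were read on the same plates. FIC index came from the most synergistic well; three independent repeats, mean ± SD.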

Row | Structure (SMILES) | fold change (FC)
7 | CCCCCCCCCCCCCCCCCCNC(=N)NCCCCN | 0

tested on: Acinetobacter baumannii; experiment: Antibacterial activity against Acinetobacter baumannii ATCC 17978 assessed as bacterial growth inhibition incubated for overnight by microbroth dilution method; format: functional
In short: (§5)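 Broth microdilution in Tryptic Soy Broth. DMSO stocks were diluted in TSB as 2-fold series. Overnight TSB cultures were back-diluted to OD 0.01 and mixed 1:1 with compound. Incubation was overnight at 37 °C. MIC was the lowest concentration without visible growth (<0.1 OD600). DMSO vehicle was checked at equivalent concentrations.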

Row | Structure (SMILES) | MIC
8 | CCCCCCCCCCCCCCCCCCNC(=N)NCCCCN | 16 µg/mL (≈ 41.8 µM)

tested on: Staphylococcus aureus; experiment: Antibacterial activity against methicillin resistant Staphylococcus aureus USA 300 assessed as bacterial growth inhibition incubated for overnight by microbroth dilution method; format: functional
In short: (§6)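 Microbroth dilution in Tryptic Soy Broth. DMSO stocks were diluted in TSB as 2-fold series. Overnight TSB cultures were back-diluted to OD 0.01 and mixed 1:1 with compound. Incubation was overnight at 37 °C. MIC is the lowest concentration with no visible growth (<0.1 OD600). DMSO at equivalent concentrations was checked.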

Row | Structure (SMILES) | MIC
9 | CCCCCCCCCCCCCCCCCCNC(=N)NCCCCN | 2 µg/mL (≈ 5.23 µM)

tested on: Pseudomonas aeruginosa; experiment: Synergistic antibacterial activity against Pseudomonas aeruginosa NCTC 13437 assessed as fold change in rifampicin MIC at <=0.25 times MIC incubated for overnight by microbroth dilution checkerboard assay relative to rifampicin alone; format: functional; in short: as §4

Row | Structure (SMILES) | fold change (FC)
10 | CCCCCCCCCCCCCCCCCCNC(=N)NCCCCN | 0

tested on: Klebsiella pneumoniae; experiment: Antibacterial activity against ESBL Klebsiella pneumoniae NCTC 13368 assessed as bacterial growth inhibition incubated for overnight by microbroth dilution method

Row | Structure (SMILES) | MIC
11 | CCCCCCCCCCCCCCCCCCNC(=N)NCCCCN | > 128 µg/mL

tested on: Enterococcus faecalis; experiment: Antibacterial activity against vancomycin resistant Enterococcus faecalis NCTC 12201 assessed as bacterial growth inhibition incubated for overnight by microbroth dilution method; format: functional; in short: as §6

Row | Structure (SMILES) | MIC
12 | CCCCCCCCCCCCCCCCCCNC(=N)NCCCCN | 2 µg/mL (≈ 5.23 µM)

tested on: Staphylococcus aureus; experiment: Antibacterial activity against methicillin resistant Staphylococcus aureus NCTC 13616 assessed as bacterial growth inhibition incubated for overnight by microbroth dilution method; format: functional; in short: as §6

Row | Structure (SMILES) | MIC
13 | CCCCCCCCCCCCCCCCCCNC(=N)NCCCCN | 4 µg/mL (≈ 10.5 µM)

tested on: Enterococcus faecalis; experiment: Antibacterial activity against vancomycin sensitive Enterococcus faecalis NCTC 775 assessed as bacterial growth inhibition incubated for overnight by microbroth dilution method

Row | Structure (SMILES) | MIC
14 | CCCCCCCCCCCCCCCCCCNC(=N)NCCCCN | 2 µg/mL (≈ 5.23 µM)

tested on: Acinetobacter baumannii; experiment: Synergistic antibacterial activity against Acinetobacter baumannii AYE assessed as bacterial growth inhibition incubated for overnight in presence of PBMN by microbroth dilution method relative to control; format: functional; in short: as §1

Row | Structure (SMILES) | inhibition (INH)
15 | CCCCCCCCCCCCCCCCCCNC(=N)NCCCCN | <20%

tested on: Pseudomonas aeruginosa; experiment: Synergistic antibacterial activity against Pseudomonas aeruginosa NCTC 13437 assessed as rifampicin MIC at <=0.25 times MIC incubated for overnight by microbroth dilution checkerboard assay; format: functional; in short: as §4

Row | Structure (SMILES) | MIC
16 | CCCCCCCCCCCCCCCCCCNC(=N)NCCCCN | 32 µg/mL

tested on: Staphylococcus aureus; experiment: Antibacterial activity against methicillin sensitive Staphylococcus aureus ATCC 9144 assessed as bacterial growth inhibition incubated for overnight by microbroth dilution method; format: functional; in short: as §6

Row | Structure (SMILES) | MIC
17 | CCCCCCCCCCCCCCCCCCNC(=N)NCCCCN | 8 µg/mL (≈ 20.9 µM)

tested on: Pseudomonas aeruginosa; experiment: Synergistic antibacterial activity against Pseudomonas aeruginosa NCTC 13437 assessed as bacterial growth inhibition incubated for overnight in presence of PBMN by microbroth dilution method relative to control; format: functional; in short: as §1

Row | Structure (SMILES) | inhibition (INH)
18 | CCCCCCCCCCCCCCCCCCNC(=N)NCCCCN | <20%

tested on: Acinetobacter baumannii; experiment: Synergistic antibacterial activity against Acinetobacter baumannii AYE assessed as fold change in rifampicin MIC at <=0.25 times MIC incubated for overnight by microbroth dilution checkerboard assay relative to rifampicin alone; format: functional; in short: as §3

Row | Structure (SMILES) | fold change (FC)
19 | CCCCCCCCCCCCCCCCCCNC(=N)NCCCCN | >=4

tested on: Pseudomonas aeruginosa; experiment: Antibacterial activity against Pseudomonas aeruginosa PAO1 assessed as bacterial growth inhibition incubated for overnight by microbroth dilution method; format: functional; in short: as §5

Row | Structure (SMILES) | MIC
20 | CCCCCCCCCCCCCCCCCCNC(=N)NCCCCN | > 128 µg/mL

tested on: Acinetobacter baumannii; experiment: Synergistic antibacterial activity against Acinetobacter baumannii ATCC 17978 assessed as fold change in rifampicin MIC at <=0.25 times MIC incubated for overnight by microbroth dilution checkerboard assay relative to rifampicin alone; format: functional; in short: as §3

Row | Structure (SMILES) | fold change (FC)
21 | CCCCCCCCCCCCCCCCCCNC(=N)NCCCCN | >=4

tested on: Acinetobacter baumannii; experiment: Antibacterial activity against Acinetobacter baumannii AYE assessed as bacterial growth inhibition incubated for overnight by microbroth dilution method; format: functional; in short: as §5

Row | Structure (SMILES) | MIC
22 | CCCCCCCCCCCCCCCCCCNC(=N)NCCCCN | 128 µg/mL (≈ 334 µM)

tested on: Klebsiella pneumoniae; experiment: Antibacterial activity against Klebsiella pneumoniae M6 assessed as bacterial growth inhibition incubated for overnight by microbroth dilution method

Row | Structure (SMILES) | MIC
23 | CCCCCCCCCCCCCCCCCCNC(=N)NCCCCN | > 128 µg/mL

tested on: Klebsiella pneumoniae; experiment: Synergistic antibacterial activity against Klebsiella pneumoniae NCTC 13368 assessed as bacterial growth inhibition incubated for overnight in presence of PBMN by microbroth dilution method relative to control; format: functional; in short: as §1

Row | Structure (SMILES) | inhibition (INH)
24 | CCCCCCCCCCCCCCCCCCNC(=N)NCCCCN | <20%

tested on: Staphylococcus aureus; experiment: Antibacterial activity against methicillin sensitive Staphylococcus aureus 1199B assessed as bacterial growth inhibition incubated for overnight by microbroth dilution method; format: functional; in short: as §6

Row | Structure (SMILES) | MIC
25 | CCCCCCCCCCCCCCCCCCNC(=N)NCCCCN | 4 µg/mL (≈ 10.5 µM)

tested on: Pseudomonas aeruginosa; experiment: Antibacterial activity against Pseudomonas aeruginosa NCTC 13437 assessed as bacterial growth inhibition incubated for overnight by microbroth dilution method; format: functional; in short: as §5

Row | Structure (SMILES) | MIC
26 | CCCCCCCCCCCCCCCCCCNC(=N)NCCCCN | > 128 µg/mL

tested on: Escherichia coli; experiment: Synergistic antibacterial activity against Escherichia coli NCTC 12923 assessed as rifampicin MIC at <=0.25 times MIC incubated for overnight by microbroth dilution checkerboard assay; format: functional; in short: as §3

Row | Structure (SMILES) | MIC
27 | CCCCCCCCCCCCCCCCCCNC(=N)NCCCCN | 4 µg/mL

tested on: Pseudomonas aeruginosa; experiment: Synergistic antibacterial activity against Pseudomonas aeruginosa PAO1 assessed as bacterial growth inhibition incubated for overnight in presence of […] by microbroth dilution method relative to control; format: functional
In short: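 Fixed-concentration combination MIC in TSB. The first agent was set in a two-fold dilution series (100 µL/well), then 50 µL/well of the second agent at a fixed concentration was added; PMBN was fixed at 30 µg/mL. Bacteria at OD 0.02 (50 µL) went into 150 µL of compounds, overnight at 37 °C. MIC was the lowest concentration without visible growth (<0.1 OD600).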

Row | Structure (SMILES) | inhibition (INH)
28 | CCCCCCCCCCCCCCCCCCNC(=N)NCCCCN | <20%

tested on: Enterococcus faecium; experiment: Antibacterial activity against vancomycin resistant Enterococcus faecium NCTC 12204 assessed as bacterial growth inhibition incubated for overnight by microbroth dilution method; format: functional; in short: as §6

Row | Structure (SMILES) | MIC
29 | CCCCCCCCCCCCCCCCCCNC(=N)NCCCCN | 2 µg/mL (≈ 5.23 µM)

tested on: Escherichia coli; experiment: Antibacterial activity against Escherichia coli NCTC 12923 assessed as bacterial growth inhibition incubated for overnight by microbroth dilution method; format: functional; in short: as §5

Row | Structure (SMILES) | MIC
30 | CCCCCCCCCCCCCCCCCCNC(=N)NCCCCN | > 128 µg/mL

tested on: Acinetobacter baumannii; experiment: Synergistic antibacterial activity against Acinetobacter baumannii ATCC 17978 assessed as rifampicin MIC at <=0.25 times MIC incubated for overnight by microbroth dilution checkerboard assay; format: functional; in short: as §3

Row | Structure (SMILES) | MIC
31 | CCCCCCCCCCCCCCCCCCNC(=N)NCCCCN | ≤ 0.125 µg/mL

tested on: Pseudomonas aeruginosa; experiment: Synergistic antibacterial activity against Pseudomonas aeruginosa PAO1 assessed as rifampicin MIC at <=0.25 times MIC incubated for overnight by microbroth dilution checkerboard assay; format: functional; in short: as §4

Row | Structure (SMILES) | MIC
32 | CCCCCCCCCCCCCCCCCCNC(=N)NCCCCN | 16 µg/mL

tested on: Acinetobacter baumannii; experiment: Synergistic antibacterial activity against Acinetobacter baumannii AYE assessed as rifampicin MIC at <=0.25 times MIC incubated for overnight by microbroth dilution checkerboard assay; format: functional; in short: as §3

Row | Structure (SMILES) | MIC
33 | CCCCCCCCCCCCCCCCCCNC(=N)NCCCCN | 2 µg/mL

tested on: Klebsiella pneumoniae; experiment: Synergistic antibacterial activity against Klebsiella pneumoniae NCTC 13368 assessed as fold change in rifampicin MIC at <=0.25 times MIC incubated for overnight by microbroth dilution checkerboard assay relative to rifampicin alone; format: functional; in short: as §2

Row | Structure (SMILES) | fold change (FC)
34 | CCCCCCCCCCCCCCCCCCNC(=N)NCCCCN | 0
